Sampled rows, rich in hits. Any-hit rate of the full collection: about 2.1%.
aSyn UTR inh: MLPCN primary screen, SNCA 5' untranslated region. alpha-synuclein 5'UTR reporter, inhibitor activity. inhibition, % (tested at 7.5 µM). AID 1813. 300,000 tested, 0.82% active; in the data active means inhibition above about 60%; inconclusive means no clear call, values can overlap the other calls;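 further: H4 neuroglioblastoma cells stably carrying SNCA 5'UTR luciferase fusion; 0% = DMSO wells and 100% = positive control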
PAX8 inh HTS: inhibitors of PAX8 transcriptional activity in RMG-I cells. RMG-I TPO-luciferase reporter, SteadyGlo, 24 h. inhibition, % at 12.6 µM. 360,000 tested, 1.2% active;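 active means mean replicate inhibition at least 60% with every replicate also reaching 60%; inconclusive means only one of the two criteria is met; inactive means mean below 60% and not all replicates reaching 60%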;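 further: luciferase light reporting Pax8 driven TPO promoter activity; plate controls were median of neutral control wells for no effect and mitoxantrone controls for full effect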
LMP1 NFkB inh: Epstein-Barr LMP1 NF-kappaB reporter inhibition; LMP1-induced NF-kappaB luciferase reporter cells, luminescence; inhibition, % at 12.5 µM; 350,000 tested, 0.69% active; in the data active means inhibition above about 41%; inconclusive means no clear call, values can overlap the other calls;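 further: 0% = neutral control wells and 100% = reference inhibitor control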
Shn3 inh set2: inhibitors of Schnurri-3 3'UTR reporter in osteoblasts. Clone20 osteoblast Shn3 3'UTR firefly luciferase, 24 h. inhibition, % at 12.5 µM. 360,000 tested, 0.52% active. AID 588674;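 active means mean inhibition of at least 75% with every replicate also reaching 75%; inconclusive means mean inhibition at least 75% but some replicate below; inactive means mean inhibition below 75%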;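 further: 0% = median of neutral control wells and 100% = pilot-screen positive control compound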
EWS-Fli block: inhibitors of EWS/Fli oncoprotein transcriptional activity. 350,000 tested, 0.67% active. inhibition, % at 12.6 µM. A673 NR0B1-luciferase reporter, viability-normalised;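 active means mean inhibition of at least 50% after viability correction, with every replicate also passing that limit; inconclusive means mean reaches 50% but only one of two replicates passes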;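 further: firefly luciferase signal divided by Alamar Blue viability fluorescence both relative to DMSO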
FN deposition inh: fibronectin deposition inhibition | inhibition, % at 12.6 µM | 350,000 tested, 0.086% active | AH1F fibroblasts, Alexa488-fibronectin deposition fluorescence, overnight;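 active means mean inhibition across replicates of 30% or more, regardless of how many single replicates reach that level; inconclusive means mean under 30% yet at least half of replicates reach 30%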;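 further: positive control wells lacked labelled fibronectin entirely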
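Measured by – fluorescence 485/525 nm · System – AH1F fibroblast monolayer, labelled fibronectin deposition · Amount – 10000 cells per well · Buffer or medium – serum-reduced DMEM (2% serum) · Doses – single dose, pinned · Also added – fluorescent fibronectin at 24 nM final · Schedule – 1 h cell attachment, overnight exposure to compound and label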
Numbers without * were called inactive; ? = inconclusive; nt = not tested or not shown.

SMILES	aSyn UTR inh	PAX8 inh HTS	LMP1 NFkB inh	Shn3 inh set2	EWS-Fli block	FN deposition inh
C[C@H](O)C#Cc1ccc2c(c1)O[C@@H](CN(C)C(=O)CN(C)C)[C@@H](C)CN([C@@H](C)CO)S2(=O)=O	nt	nt	nt	nt	-6	nt
COc1ccc(/C=C/C(=O)OCC(=O)Nc2ccc(C)cc2)cc1S(=O)(=O)N1CCOCC1	-16	76*	-9	2	-4	3
CCOC(=O)C(C)Sc1nc(-c2cccs2)ccc1C#N (stereo unspecified)	-50	nt	60*	-20	nt	3
Cc1cccc(-c2noc(CN(C(=O)C(c3ccccc3)c3ccccc3)C(C)C)n2)c1	4	-8	-1	84*	0	-6
COc1cccc(S(=O)(=O)N2C[C@@H]3N[C@H](C2)C3c2ccc(-c3ccccc3OC)cc2)c1 (stereo partly specified)	nt	-9	nt	nt	-2	0
Cc1ccc2cc(CN(C(=O)c3ccco3)c3ccccc3)c(=O)[nH]c2c1	-18	nt	5	-5	nt	nt
CCCOc1ccc(/C=C/C(=O)Nc2ccc([N+](=O)[O-])cc2)cc1	68*	27	?	nt	nt	3
COc1ccccc1-c1ccc([C@@H]2[C@@H]3CN(S(=O)(=O)c4ccc(-c5ccccc5)cc4)C[C@H]2N3)cc1	nt	107*	nt	nt	-3	-8
CC(C)NC(=O)Nc1ccc2c(c1)CC(=O)N([C@@H](C)CO)C[C@H](C)[C@@H](CN(C)CC1CC1)O2	nt	3	nt	nt	nt	-16
COc1cccc(C(=O)Nc2nc3ccccc3[nH]2)c1	63*	nt	?	-1	nt	nt
COc1ccc(Cc2c(-c3ccc(OC)c(OC)c3)nc3c(C)cc(Br)cn23)c(C)c1	nt	66*	nt	-3	8	-2
COc1ccc(S(=O)(=O)Nc2ccc3c(c2)C(=O)N([C@@H](C)CO)C[C@H](C)[C@@H](CN(C)Cc2ccc(C(F)(F)F)cc2)OCCCC[C@H](C)O3)cc1	nt	106*	nt	nt	25	-12
O=C(CSc1nnc(-c2ccc(Br)cc2)o1)Nc1cccc(C(=O)O)c1	98*	83*	75*	28	nt	nt
COC1=C(OC)C(=O)C(Sc2ccc3ccccc3c2)=CC1=O	nt	52	3	87*	30	0
Cc1ccc(S(=O)(=O)N2CC[C@@H]3[C@H](CO)N(C)c4ccc(-c5ccc(C#N)cc5)cc4[C@@H]32)cc1	nt	80*	nt	nt	13	6
C#CCN(C[C@@H]1[C@@H](OC(=O)NCc2ccccc2F)[C@@H](OC(=O)NCc2ccccc2F)Cn2c(=O)ccc(=O)n21)S(=O)(=O)c1ccc(C)cc1	nt	105*	61*	96*	43	2
CCc1ccc(/C=C2\SC(=S)N(CCCC(=O)Nc3ccccc3C(=O)O)C2=O)cc1	38	-14	-4	32	nt	0
COc1cccc(-c2ccc3c(c2)[C@@H]2[C@@H](CCN2S(=O)(=O)c2ccccc2OC)[C@H](CO)N3C)c1	nt	84*	nt	nt	0	16
CO[C@@H](CN(C)C(=O)c1cnccn1)[C@H](C)CN([C@@H](C)CO)S(=O)(=O)c1ccc(F)cc1	nt	nt	nt	nt	-1	6
O=C(Nc1nc(-c2cccs2)c(-c2cccs2)s1)C1(c2ccccc2)CC1	-11	102*	-7	1	5	1
Nc1ccc2nc(CCc3ccccc3)[nH]c2c1	-68	7	59*	-71	-62	-10
O=S(=O)(NCC[C@@H]1CC[C@@H](NS(=O)(=O)c2ccccc2Cl)[C@@H](CO)O1)c1ccc(F)cc1	nt	5	nt	nt	-4	nt
CC(C)NC(=O)N(C)C[C@H]1Oc2ccc(NC(=O)C3CCCCC3)cc2CC(=O)N([C@H](C)CO)C[C@@H]1C	nt	-5	nt	nt	1	nt
C[C@H]1CN([C@@H](C)CO)C(=O)c2cccc(NC(=O)Nc3cccc4ccccc34)c2O[C@H]1CN(C)S(C)(=O)=O	nt	27	nt	nt	2	nt
COc1ccc2c3c([nH]c2c1)[C@H](CO)N(Cc1ccccc1)CC31CCN(C(=O)Nc2cccc(F)c2)CC1	nt	nt	nt	nt	10	nt
